One compound from ChEMBL document CHEMBL1138428, “5-Heteroatom substituted pyrazoles as canine COX-2 inhibitors. Part III: molecular modeling studies on binding contribution of 1-(5-methylsulfonyl)pyrid-2-yl and 4-nitrile” (Bioorg Med Chem Lett, 2007) can be followed below.

Molecules are shown by their SMILES. pIC50: −log10 of the molar value. Converted amounts (≈) assume the structure as drawn.

Series [1] is described as follows: Inhibition of COX2 in canine whole blood. The format is tissue-based. The settings on record: Canis lupus familiaris. In a few lines:
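Heparinized canine whole blood (0.5 mL) added to drug plus LPS to stimulate PGE2, then incubated overnight at 37 °C. Controls were LPS without drug (maximum) and vehicle only (background). EDTA added to 0.3% final, samples centrifuged, and plasma stored at −20 °C. PGE2 measured by EIA. Run in duplicate or triplicate.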

Series [2] in a line: Aqueous solubility of the compound. The format is physicochemical.
A short description of series [3]: Inhibition of COX1 in canine whole blood. In kind it is tissue-based. The settings on record: Canis lupus familiaris. Summed up:
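Canine whole blood without heparin (0.5 mL) added directly to drug, then incubated 1 h at 37 °C. COX-1 activity read as platelet thromboxane B2 by enzyme immunoassay, with no-drug samples as maximum-TXB2 controls. Run in duplicate or triplicate.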

The species entered for series [4] is Canis lupus familiaris. The series can be described thus: Selectivity for COX2 over COX1 in canine whole blood. The format is tissue-based.
The species entered for series [5] is Canis lupus familiaris. Put plainly: Inhibition of COX2 in canine whole blood at 0.5 uM. In kind it is tissue-based.

The term pIC50 denotes −log10 of the IC50, conventionally taken in molar units. Low values mean a high IC50, high ones a low IC50. By solubility is commonly meant the dissolved amount per volume that the medium holds. A low value points to a poorly soluble substance. One may read the inhibition as the drop in the measured response relative to a control, in per cent. For the compound `CC1CCCN(c2c(C#N)c(C(F)F)nn2-c2ccc(S(C)(=O)=O)cc2)C1` (stereo not given), the pIC50 in series [1] is 7.05; in series [3] it was 4.56. This compound showed a solubility in series [2] of 50 µg/mL (≈ 127 µM). Moreover, the Ratio IC50 in the series filed under Canis lupus familiaris [4] stood at 397. Moreover, in the series filed under Canis lupus familiaris [5], the inhibition amounted to 104%.
